High-throughput results: PubChem BioAssay, several laboratories
Sampled rows, rich in hits. Any-hit rate of the full collection: about 4.1%.
KCNK9 block: KCNK9 potassium channel inhibitors, primary screen, HEK293 cells, thallium flux; FluxOR thallium flux fluorescence; stronger effect = lower value; B-score at 10 µM; 310,000 compounds, 1.2% hits;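 active = ratio B-score over 3 SD below the library mean, with starting fluorescence within 5 SD of its mean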;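 also: negative B-score means less thallium flux so channel inhibition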
hERG protect: hERG rescue from dofetilide block, primary screen, cell-based, CHO-hERG, FluxOR thallium flux, dofetilide IC70; Voltage-gated inwardly rectifying potassium channel KCNH2 (Homo sapiens), Q12809; dofetilide IC70 present; activation (rescue from dofetilide block), less the hit threshold, % at 10 µM; 310,000 compounds, 0.51% hits;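 active = activation above the mean of controls blocked by dofetilide plus 5 SD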;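 also: thallium influx through hERG after potassium depolarization seen as dye fluorescence rise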
Cl transport mod: KCC2 cotransporter modulators, thallium flux, primary screen, cell-based, HEK293 KCC2, FluoZin-2 fluorescence, MLSMR; 190,000 compounds, 2.2% hits; Solute carrier family 12 member 5 (Homo sapiens), Q9H2X9; KCC2 cells, thallium flux FluoZin-2 fluorescence; B-score of Tl+ flux slope (higher = more flux/activation; lower = inhibition) at 10 µM; AID 1456, 2008;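 active = thallium flux slope and its plate-corrected score both differing from the plate sample mean at a set confidence after two filtering rounds, in either direction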;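 also: slope of fluorescence scaled to starting intensity during 10 to 20 s after thallium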
KCNK3 block: human KCNK3 channel inhibitors, primary screen, CHO cells, FluxOR thallium flux, B-score. B-score at 10 µM. Potassium channel subfamily K member 3 (Homo sapiens), O14649. 340,000 compounds, 0.84% hits. AID 602410, 2012. FluxOR fluorescence; stronger effect = lower value;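 active = B-score under library mean minus 4 SD, starting fluorescence ratio at most library mean plus 5 SD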;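 also: more negative B-score means stronger inhibition of thallium flux through KCNK3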
Target sequence (O14649 whole entry, looked up): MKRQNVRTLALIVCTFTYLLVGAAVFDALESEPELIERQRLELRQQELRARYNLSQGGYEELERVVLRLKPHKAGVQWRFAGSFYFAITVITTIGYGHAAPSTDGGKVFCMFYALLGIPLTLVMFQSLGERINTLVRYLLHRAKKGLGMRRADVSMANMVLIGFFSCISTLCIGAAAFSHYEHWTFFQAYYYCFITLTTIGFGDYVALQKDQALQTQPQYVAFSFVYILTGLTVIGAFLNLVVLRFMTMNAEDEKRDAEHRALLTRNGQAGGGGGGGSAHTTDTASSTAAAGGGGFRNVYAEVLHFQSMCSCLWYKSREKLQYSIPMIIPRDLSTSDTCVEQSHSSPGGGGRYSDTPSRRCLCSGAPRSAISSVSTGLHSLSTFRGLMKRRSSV
KCNQ1 block: inhibitors of human KCNQ1 channel, primary screen, cell-based, thallium flux, high-throughput. Potassium voltage-gated channel subfamily KQT member 1 (Homo sapiens), P51787. CHO-K1 KCNQ1, FluxOR thallium flux fluorescence; stronger effect = higher value. B-score at 10 µM. 310,000 compounds, 1.3% hits;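 active = compounds whose thallium flux B-score, printed positive for inhibition, exceeds three library SD while starting fluorescence stays within three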;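 also: channel opened by potassium depolarization with thallium stimulus after 20 min compound exposure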
KCNQ1 act: potentiators or activators of KCNQ1 channel, primary screen, cell-based, thallium flux, high-throughput. B-score at 10 µM. CHO-K1 KCNQ1, thallium flux FluxOR fluorescence; stronger effect = higher value. 310,000 compounds, 0.35% hits;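 active = fluorescence ratio B-score, a plate-corrected score, at least three library SD, with initial intensity B-score within 5 SD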
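System: CHO-K1 cells stably expressing KCNQ1 / Medium: assay buffer for compound exposure, DMSO matched across wells / Reagent: thallium- and potassium-containing depolarizing buffer / Compound: one concentration, matched DMSO / Incubation: 20 min compound pretreatment at room temperature / Measured by: kinetic FluxOR fluorescence, 10 s baseline plus 110 s post-stimulus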
Numbers without * were called inactive.

`Cc1ccc(NC(=O)CCS(=O)(=O)c2ccccc2)cc1S(=O)(=O)N1CCOCC1` gave KCNK9 block inactive, hERG protect -9, Cl transport mod -1.7, KCNK3 block inactive, KCNQ1 block inactive and KCNQ1 act inactive.
For Cc1ccc2nc(NC(=S)NC(=O)c3cccs3)sc2c1 the results were KCNK9 block inactive, hERG protect 10*, Cl transport mod 9.2*, KCNK3 block inactive, KCNQ1 block inactive and KCNQ1 act 17*.
CCOCCCn1c(SCC(=O)Nc2cc(C(C)(C)C)nn2-c2ccccc2)nc2ccccc2c1=O was read as KCNK9 block -7.3*, hERG protect -7, Cl transport mod 0.49, KCNK3 block inactive, KCNQ1 block inactive and KCNQ1 act inactive.
CCOc1cc(/C=N/NC(=O)c2ccccc2OCc2ccc(F)cc2)ccc1O was read as KCNK3 block inactive.
Screening CC1(C)CC(=O)C/C(=N/NC(=O)c2ccc(-c3ccccc3)cc2)C1 returned KCNK9 block inactive, hERG protect -4, Cl transport mod -4.7*, KCNK3 block inactive, KCNQ1 block inactive and KCNQ1 act inactive.
`O=C(O)c1cnn(-c2nc(-c3cccc(F)c3)cs2)c1C(F)(F)F` gave KCNK9 block inactive, hERG protect -5, Cl transport mod -3.1, KCNK3 block inactive, KCNQ1 block inactive and KCNQ1 act inactive.
For O=C(CN1CCN(Cc2ccc(Cl)cc2)C1=O)NCCN1CCCC1 the results were KCNK9 block inactive, hERG protect -1, Cl transport mod -0.38, KCNK3 block inactive, KCNQ1 block inactive and KCNQ1 act inactive.
For O=C(Oc1c(Br)cc([N+](=O)[O-])cc1Br)c1cccnc1 the results were KCNK9 block inactive, hERG protect -13, Cl transport mod -1.8, KCNK3 block inactive, KCNQ1 block 7* and KCNQ1 act inactive.
`O=c1c2ccccc2[nH]c(=S)n1CCN1CCN(Cc2ccccc2)CC1` gave KCNK9 block inactive, hERG protect -16, Cl transport mod 15*, KCNK3 block inactive, KCNQ1 block inactive and KCNQ1 act inactive.
`CCn1c(=O)c(C(=O)NNS(=O)(=O)c2ccc(Br)cc2)c(O)c2ccccc21` gave KCNK9 block inactive, hERG protect -9, KCNK3 block inactive, KCNQ1 block 6* and KCNQ1 act inactive.
Cc1cc(Br)ccc1NC(=S)Nc1cccc([N+](=O)[O-])c1 was read as KCNK9 block inactive, hERG protect -18, Cl transport mod -2.4, KCNK3 block inactive, KCNQ1 block 10* and KCNQ1 act inactive.
Screening O=C(NCC(c1cccs1)N1CCOCC1)C1CCN(S(=O)(=O)c2cccc(C(F)(F)F)c2)CC1 (centres undefined) returned KCNK9 block inactive, hERG protect -6, KCNK3 block inactive, KCNQ1 block inactive and KCNQ1 act 9*.
O=C(Nc1ccccc1N1CCOCC1)c1cccc(F)c1 was read as KCNK9 block inactive, hERG protect -21, Cl transport mod 0.36, KCNK3 block inactive, KCNQ1 block inactive and KCNQ1 act inactive.
Screening COc1ccc(-c2nnc(Nc3nc4c(OC)cccc4s3)o2)c(OC)c1 returned KCNK9 block inactive, hERG protect 2, Cl transport mod 85*, KCNK3 block inactive, KCNQ1 block inactive and KCNQ1 act inactive.
Screening CCCCCCCCNc1nc(Cl)nc(NCc2ccco2)n1 returned KCNK9 block inactive, hERG protect -7, Cl transport mod 0.002, KCNK3 block inactive, KCNQ1 block inactive and KCNQ1 act inactive.
`CNC(=O)c1cc(Oc2ccc(NC(=O)Nc3ccc(Cl)c(C(F)(F)F)c3)cc2)ccn1` gave KCNK3 block inactive.
CCOc1ccc(CN(C(=O)c2oc3cc(C)ccc3c2C)C2CCS(=O)(=O)C2)cc1 (centres undefined) was read as KCNK9 block -6.7*, hERG protect -16, KCNK3 block inactive, KCNQ1 block inactive and KCNQ1 act inactive.
